This is one part of a sample in which hits are shown more often than they occur.
bCat KO growth – primary screen for growth suppressors in beta-catenin knockout HCT116 cells (colon tumor, human) | HCT116 beta-catenin knockout viability, CellTiter-Glo, 60 h; active compounds read low | viability, % at 10 µM | 140,000 compounds, 1.5% hits;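 active means viability at or under a set limit, the compound median less 4 SD, cut at about 6% in these data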;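 further: 0% = Hyamine 1622 control at 20 µM and 100% = untreated cell control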
Fibroblast inh – antiproliferative effect on LL 47 fibroblasts – human, LL 47 cells, CellTiter-Glo luminescence, primary screen; LL 47 human lung fibroblast viability, ATP luminescence; active compounds read low; viability, % at 10 µM; 85,000 compounds, 1.1% hits;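 active means viability at or below 50% in the single dose screen; inactive means viability above 50%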;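 further: compound exposure lasted 72 h before the ATP readout; 100% = median luminescence of untreated cell-only wells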
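Material: human lung fibroblast line LL 47, low passage; Evaluation: viability percentage against median untreated-cell control; Buffer or medium: 15% FBS in IMEM; Incubation: 72 h compound exposure at 37 °C after overnight plating; Dosing: 0.1% DMSO in all compound wells; Measured by: CellTiter-Glo luminescence.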
HCT116 PTEN-null – growth suppression of PTEN-null HCT116, primary screen, cell-based, CellTiter-Glo; HCT116 PTEN-null viability, 60 h; active compounds read low; viability, % at 10 µM; 140,000 compounds, 1.2% hits;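 active means viability at or below a set limit, 4 SD under the median of all tested compounds, cut at about 3.7% in these data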;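 further: PTEN knockout HCT116 line with beta catenin targeted HCT116 as companion control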
HUVEC prolif 384 – inhibitors of HUVEC proliferation, primary screen, cell-based, 384-well | viability, % at 10 µM (by protocol) | 86,000 compounds, 1.1% hits | CellTiter-Glo luminescence, 72 h; active compounds read low;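 active means viability at or below 30%; inactive means viability above 30%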;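 further: 100% = median luminescence of DMSO-only cell control wells on each plate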
H69AR inhibit – proliferation blockers of H69AR lung cancer cells, primary screen, cell-based, human, 86K library; 85,000 compounds, 6% hits; H69AR lung tumor viability, ATP luminescence, 72 h; active compounds read low; viability, % at 10 µM;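 active means viability at or below 40%; inactive means viability above 40%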;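 further: multidrug resistant small cell line overexpressing MRP-1 efflux transporter; 100% = mean luminescence of untreated control wells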
The depositor's hits bear a star.

For O=C(CSc1cccc2cccc(Cl)c12)NCc1cccs1 the results were bCat KO growth 91 and HCT116 PTEN-null 99.
C=CCn1c(SCC(=O)c2c(N)n(C)c(=O)n(C)c2=O)nc2sc(C)c(C)c2c1=O was read as bCat KO growth 99 and HCT116 PTEN-null 94.
Screening O=C(COc1ccccc1Br)N1CCN(c2ccccc2)CC1 returned bCat KO growth 93, Fibroblast inh 99, HCT116 PTEN-null 99, HUVEC prolif 384 101 and H69AR inhibit 90.
For CCSC1(SCC)N=C(N)C2(C#N)C(c3ccc(F)cc3)C12C#N (stereo unspecified) the results were bCat KO growth 81, Fibroblast inh 3.8*, HCT116 PTEN-null 92, HUVEC prolif 384 9.6* and H69AR inhibit 0.8*.
Cc1ccc(-c2nnc(SCC(=O)Nc3sc(C)c(C)c3C#N)n2C)cc1 was read as bCat KO growth 82, Fibroblast inh 97, HCT116 PTEN-null 94, HUVEC prolif 384 83 and H69AR inhibit 83.
Screening O=C(CNc1cccc2ccccc12)N/N=C/c1ccc([N+](=O)[O-])o1 returned bCat KO growth 4.7* and HCT116 PTEN-null 5.
`O=C(OCC(=O)N1CCc2ccccc21)C1=COCCO1` gave bCat KO growth 91, Fibroblast inh 99, HCT116 PTEN-null 106, HUVEC prolif 384 94 and H69AR inhibit 28*.
`Cc1csc(Sc2ccc([N+](=O)[O-])cc2C(=O)OCC(=O)NC(=O)NC(C)(C)C)n1` gave bCat KO growth 81 and HCT116 PTEN-null 89.
`Cc1ccc(C)c(OCC(O)CN2CCN(CCN3C(=O)c4cccc5cccc(c45)C3=O)CC2)c1` (stereo unspecified) gave bCat KO growth 1.1* and HCT116 PTEN-null 1.2*.
CCC(C)NC(=O)c1ccccc1NC(=O)COc1ccc(OC)cc1 (stereo unspecified) was read as bCat KO growth 97, Fibroblast inh 84, HCT116 PTEN-null 100, HUVEC prolif 384 89 and H69AR inhibit 32*.
Screening CCOc1ccccc1Nc1nc(-c2sc(NC(=O)c3ccc([N+](=O)[O-])cc3)nc2C)cs1 returned bCat KO growth 0.8* and HCT116 PTEN-null 1.5*.
`CC1(c2cccc3ccccc23)NC(=O)N(CC(=O)NC2CCS(=O)(=O)C2)C1=O` (stereo unspecified) gave bCat KO growth 92 and HCT116 PTEN-null 93.
Cc1ccc(C2NC(=O)NC(O)(C(F)(F)F)C2C(=O)c2cccs2)o1 (stereo unspecified) was read as bCat KO growth 96, Fibroblast inh 98, HCT116 PTEN-null 95, HUVEC prolif 384 17* and H69AR inhibit 104.
Screening CCOc1cc(/C=C2/C(=O)ON=C2C)ccc1OCc1ccccc1F returned bCat KO growth 80, Fibroblast inh 43*, HCT116 PTEN-null 80, HUVEC prolif 384 33 and H69AR inhibit 23*.
`O=C(c1ccc(Cl)cc1)c1ccc(CN2C(=O)c3ccccc3C2=O)o1` gave bCat KO growth 92, Fibroblast inh 103, HCT116 PTEN-null 101, HUVEC prolif 384 96 and H69AR inhibit 92.
Screening Cc1ccc(C(=O)NNC2=Nc3cccc4cccc2c34)cc1 returned bCat KO growth 20 and HCT116 PTEN-null 14.
`O=c1cc(O)c2c(=O)n(-c3ccccc3)c3ccccc3c2o1` gave bCat KO growth 81, Fibroblast inh 100, HCT116 PTEN-null 76, HUVEC prolif 384 87 and H69AR inhibit 12*.
Screening COc1ccc(NC(=O)CSc2nc3ccccc3c(=O)n2CCC(=O)N2CCCCC2)cc1 returned bCat KO growth 85, Fibroblast inh 98, HCT116 PTEN-null 78, HUVEC prolif 384 79 and H69AR inhibit 40*.
`COc1ccc(-n2nc(C(=O)Nc3ccc4c(c3)OCO4)c3c4ccccc4n(C)c3c2=O)cc1` gave Fibroblast inh 93, HUVEC prolif 384 88 and H69AR inhibit 85.
`Cc1cccc(N2CCc3c2nc2ccc(Br)cc2c3N)c1` gave bCat KO growth 49, Fibroblast inh 99, HCT116 PTEN-null 40, HUVEC prolif 384 62 and H69AR inhibit 22*.
`c1cnn(-c2nc(N3CCOCC3)nc(N3CCOCC3)n2)c1` gave bCat KO growth 61, Fibroblast inh 49*, HCT116 PTEN-null 66, HUVEC prolif 384 58 and H69AR inhibit 77.
Screening N#Cc1c(NC(=S)NC(=O)Cc2cccs2)sc2c1CCCCC2 returned bCat KO growth 84 and HCT116 PTEN-null 99.
Screening CC(C)CCn1c(O)c(N=Nc2ccccn2)c2ccccc21 returned bCat KO growth 89 and HCT116 PTEN-null 89.
`CCOC(=O)/C=C/C(=O)Nc1nccs1` gave bCat KO growth 48 and HCT116 PTEN-null 48.
For COc1ccc2oc(=O)c(C(=O)N3CCN(C45CC6CC(CC(C6)C4)C5)CC3)cc2c1 the results were Fibroblast inh 103, HUVEC prolif 384 86 and H69AR inhibit 98.
`C(=N\Nc1ncnc2sc3c(c12)CCC3)/c1ccncc1` gave bCat KO growth 10 and HCT116 PTEN-null 3.3*.
`COC(=O)C1=C(C)NC(=S)N(C(C)=O)C1c1ccc(OC)c(OC)c1` (stereo unspecified) gave bCat KO growth 103 and HCT116 PTEN-null 97.
Screening COc1ccc(CC(=O)Nc2ccccc2C(=O)N2CCOCC2)cc1 returned bCat KO growth 87 and HCT116 PTEN-null 91.
Screening CC(C)(C)c1nn(-c2ccccc2)c2[nH]c(=O)c(CNCc3ccc4c(c3)OCO4)cc12 returned bCat KO growth 13, Fibroblast inh 63, HCT116 PTEN-null 11, HUVEC prolif 384 4.6* and H69AR inhibit 1.1*.
Screening COCCn1nnnc1C(c1cccc(C#N)c1)N1CCCCCC1 (stereo unspecified) returned bCat KO growth 90, Fibroblast inh 98, HCT116 PTEN-null 82, HUVEC prolif 384 97 and H69AR inhibit 81.
`N#Cc1c(NC(=O)CSc2nc(N)cc(=O)[nH]2)sc2c1CCCCCC2` gave bCat KO growth 60, Fibroblast inh 88, HCT116 PTEN-null 77, HUVEC prolif 384 95 and H69AR inhibit 79.
`COc1ccc(-c2cc(-c3ccc(C)cc3)nc(SCc3nnc(-c4ccccc4)o3)c2C#N)cc1OC` gave bCat KO growth 1.5* and HCT116 PTEN-null 1.3*.
For CCOC(=O)N1CCN(S(=O)(=O)c2ccc(C(=O)Nc3sc4c(c3C#N)CCC4)cc2)CC1 the results were bCat KO growth 63, Fibroblast inh 84, HCT116 PTEN-null 28, HUVEC prolif 384 47 and H69AR inhibit 28*.

Screening results deposited in PubChem BioAssay by SRMLSC.
